For the assay, the target named is T1, Muscarinic acetylcholine receptor M2 (Sus scrofa) (UniProt P06199).
T1 sequence (whole entry): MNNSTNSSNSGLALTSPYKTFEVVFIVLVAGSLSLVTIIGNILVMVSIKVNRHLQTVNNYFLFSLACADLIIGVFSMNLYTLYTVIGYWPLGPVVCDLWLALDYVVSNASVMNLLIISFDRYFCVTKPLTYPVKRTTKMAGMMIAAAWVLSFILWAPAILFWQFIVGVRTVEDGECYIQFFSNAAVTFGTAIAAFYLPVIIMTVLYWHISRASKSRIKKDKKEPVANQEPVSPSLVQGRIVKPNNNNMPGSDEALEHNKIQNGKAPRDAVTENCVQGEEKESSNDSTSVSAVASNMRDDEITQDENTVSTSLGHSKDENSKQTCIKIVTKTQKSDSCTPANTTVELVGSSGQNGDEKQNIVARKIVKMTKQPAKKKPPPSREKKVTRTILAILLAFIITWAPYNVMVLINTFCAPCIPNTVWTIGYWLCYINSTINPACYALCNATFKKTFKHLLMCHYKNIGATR
The assay is described as follows: Effective concentration for half maximal inhibition of [3H]NMS dissociation from Muscarinic acetylcholine receptor M2 in porcine heart ventricles; Non-active. The essentials:
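Porcine cardiac homogenates, 0.2 nM [3H]NMS in 4 mM Na2HPO4/1 mM KH2PO4 pH 7.4, 23 °C; preincubated 30 min, then dissociation started with 1 μM atropine with or without modulator. Specific binding sampled over 120 min (complete) or at t=0 and 10 min (two-point). Apparent k-1 expressed as % control; four-parameter logistic fit gives EC0.5,diss. Two to four experiments; nonspecific defined by 10^-6 M atropine; filtration, scintillation counting.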

The values below come from ChEMBL document CHEMBL1148351, “Probing the pharmacophore for allosteric ligands of muscarinic M2 receptors: SAR and QSAR studies in a series of bisquaternary salts of caracurine V and related ring systems” (J Med Chem, 2004).

The source made the active and inactive calls. The rule behind the calls is not given here.

Turning to `[O-][N+]12CC[C@@]34c5ccccc5N5[C@@H]6OCC=C7C[N+]8([O-])CC[C@]9%10c%11ccccc%11N([C@@H]%11OCC=C(C1)[C@H](C[C@@H]32)C%11[C@H]54)[C@H]9[C@H]6[C@H]7C[C@@H]%108` (stereo partly specified), the pEC0.5 entry is “inactive”.
